In general, inhibition refers to how much of the control response was suppressed. For orientation: IC50 means the concentration needed to halve the response being measured.

Results on one compound are retold here after ChEMBL document CHEMBL5247576, “Modulation of autophagy by the novel mitochondrial complex I inhibitor Authipyrin” (Bioorg Med Chem, 2019).

Active and inactive are the calls of the source. The rule behind the calls is not given here. Some results are limits rather than exact numbers.

Assay [1] has as its system MCF7. The assay is described as follows: Inhibition of starvation-induced autophagy in human MCF7 cells assessed as reduction of LC3-II lipidation at 1 uM in presence of chloroquine by immunoblotting analysis. The format is functional, cell-based. The method, boiled down: (§1)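 Cells were starved in EBSS for the indicated times, with or without chloroquine (50 μM) and compound (1 μM). Cells were then lysed and LC3 lipidation was assessed by immunoblot. n = 3.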
(In western blotting, separated proteins are transferred to a membrane and probed.)

A further assay has as its system HeLa. Nature of the assay: Inhibition of starvation-induced autophagy in human HeLa cells assessed as reduction of LC3-II lipidation at 1 uM in presence of chloroquine by immunoblotting analysis. The class given is functional, cell-based. The method, boiled down: as §1
A further assay relates to HEK-293T. The assay is described as follows: Inhibition of starvation-induced autophagy in human HEK293T cells assessed as reduction of LC3-II lipidation at 1 uM in presence of chloroquine by immunoblotting analysis. The format is functional, cell-based. The method, boiled down: as §1
Assay [2] is described as follows: Inhibition of rapamycin-induced autophagy in human MCF7 cells expressing eGFP-tagged LC3 incubated for 3 hrs in presence of chloroquine by Hoechst staining based fluorescence microscopic analysis. The class given is functional, cell-based.
In assay [3] the target is T1, Inactive tyrosine-protein kinase PEAK1 (Homo sapiens, UniProt Q9H792). Nature of the assay: Inhibition of PEAK1 (unknown origin) at 1 uM relative to control. In a few lines:
(§2)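 Single-point kinase profiling run at 1 μM compound against a full kinase panel. Values are percent inhibition of kinase activity.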

Assay [4] concerns the target Cyclin-dependent kinase 19 (Homo sapiens) (UniProt Q9BWU1). The assay is described as follows: Inhibition of GST-tagged human recombinant CDK11 (1 to 795 residues) expressed in baculovirus expression system at 1 uM relative to control. In a few lines:
as §2

The test system of assay [5] is T2, Discoidin domain-containing receptor 2 (Homo sapiens), Q16832 [N456S].
T2 sequence (whole entry): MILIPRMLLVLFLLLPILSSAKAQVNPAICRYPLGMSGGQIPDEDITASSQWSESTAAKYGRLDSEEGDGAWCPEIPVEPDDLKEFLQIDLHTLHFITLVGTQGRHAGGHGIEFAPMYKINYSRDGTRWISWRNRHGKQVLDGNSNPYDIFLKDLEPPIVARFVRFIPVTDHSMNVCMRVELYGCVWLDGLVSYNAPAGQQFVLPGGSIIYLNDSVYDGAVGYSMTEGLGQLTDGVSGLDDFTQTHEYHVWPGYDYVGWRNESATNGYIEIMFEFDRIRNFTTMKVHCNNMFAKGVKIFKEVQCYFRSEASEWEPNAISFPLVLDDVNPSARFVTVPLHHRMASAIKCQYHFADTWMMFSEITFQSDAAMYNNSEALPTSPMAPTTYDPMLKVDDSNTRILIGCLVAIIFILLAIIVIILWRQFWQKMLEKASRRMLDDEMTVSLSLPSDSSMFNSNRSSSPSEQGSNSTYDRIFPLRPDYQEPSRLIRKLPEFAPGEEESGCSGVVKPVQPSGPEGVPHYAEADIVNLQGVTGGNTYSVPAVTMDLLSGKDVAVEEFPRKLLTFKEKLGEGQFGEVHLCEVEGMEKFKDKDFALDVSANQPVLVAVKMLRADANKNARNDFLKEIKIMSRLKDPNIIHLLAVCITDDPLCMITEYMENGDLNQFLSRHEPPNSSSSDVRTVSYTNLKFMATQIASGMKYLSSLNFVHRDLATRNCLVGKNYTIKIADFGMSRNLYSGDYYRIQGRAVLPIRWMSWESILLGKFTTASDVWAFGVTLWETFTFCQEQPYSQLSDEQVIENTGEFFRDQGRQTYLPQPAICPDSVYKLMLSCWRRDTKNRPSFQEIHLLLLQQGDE
The assay is described as follows: Inhibition of GST/His-tagged human recombinant DDR2 N456S mutant (422 to 855 residues) expressed in baculovirus expression system at 1 uM relative to control. The method, boiled down: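 Single-point kinase panel (SelectScreen) run with the compound at 1 μM. Activity is reported as percent inhibition.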

The target of assay [6] is T3, Serine/threonine-protein kinase haspin (Homo sapiens) (UniProt Q8TF76).
T3 sequence (whole entry): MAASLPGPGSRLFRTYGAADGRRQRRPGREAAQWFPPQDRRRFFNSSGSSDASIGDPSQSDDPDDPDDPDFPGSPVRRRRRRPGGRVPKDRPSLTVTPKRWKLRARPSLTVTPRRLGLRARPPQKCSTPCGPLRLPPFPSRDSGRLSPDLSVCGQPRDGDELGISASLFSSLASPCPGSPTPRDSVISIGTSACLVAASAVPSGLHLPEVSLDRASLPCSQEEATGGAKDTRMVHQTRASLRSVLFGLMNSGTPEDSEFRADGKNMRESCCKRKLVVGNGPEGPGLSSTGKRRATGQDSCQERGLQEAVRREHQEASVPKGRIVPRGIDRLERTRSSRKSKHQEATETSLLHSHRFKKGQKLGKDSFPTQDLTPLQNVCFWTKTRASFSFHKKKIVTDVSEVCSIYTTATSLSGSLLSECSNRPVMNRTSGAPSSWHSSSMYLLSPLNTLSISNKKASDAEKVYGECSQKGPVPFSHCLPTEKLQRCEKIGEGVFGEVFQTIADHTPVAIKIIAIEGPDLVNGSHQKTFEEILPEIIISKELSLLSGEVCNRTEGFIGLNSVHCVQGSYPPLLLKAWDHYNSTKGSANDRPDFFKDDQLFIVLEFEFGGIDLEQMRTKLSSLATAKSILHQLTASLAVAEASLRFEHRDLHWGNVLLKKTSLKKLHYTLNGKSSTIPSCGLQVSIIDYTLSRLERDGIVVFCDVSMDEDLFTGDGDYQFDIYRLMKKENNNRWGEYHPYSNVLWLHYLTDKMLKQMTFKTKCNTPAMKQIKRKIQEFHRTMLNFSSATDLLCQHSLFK
Nature of the assay: Inhibition of GST-tagged human recombinant haspin (471 to 798 residues) expressed in insect cells at 1 uM relative to control. The method, boiled down: as §2

Assay [7] addresses T1, Inactive tyrosine-protein kinase PEAK1. The assay is described as follows: Inhibition of PEAK1 (unknown origin) relative to control. The note with it: concentration not given here. In a few lines: (§3)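 Follow-up on kinases showing more than 50% single-point inhibition. Each kinase was screened against decreasing compound concentrations, with a top concentration of 1 μM, to derive the IC50. Percent inhibition was also reported from this dose-response series.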

For assay [8], the target named is Cyclin-dependent kinase 19 (Homo sapiens) (UniProt Q9BWU1). The assay is described as follows: Inhibition of GST-tagged human recombinant CDK11 (1 to 795 residues) expressed in baculovirus expression system relative to control. The conditions noted are these: concentration not given here. In a few lines:
as §3

Assay [9] relates to T2, Discoidin domain-containing receptor 2 (Homo sapiens), Q16832 [N456S]. Nature of the assay: Inhibition of GST/His-tagged human recombinant DDR2 N456S mutant (422 to 855 residues) expressed in baculovirus expression system relative to control. The note with it: concentration not given here.
For assay [10], the target named is T3, Serine/threonine-protein kinase haspin (Homo sapiens). Nature of the assay: Inhibition of GST-tagged human recombinant haspin (471 to 798 residues) expressed in insect cells relative to control. The conditions noted are these: concentration not given here. In a few lines:
as §3

The target of assay [11] is T1, Inactive tyrosine-protein kinase PEAK1. The assay is described as follows: Inhibition of PEAK1 (unknown origin). The method, boiled down:
as §3

The target in assay [12] is Discoidin domain-containing receptor 2 (Homo sapiens, UniProt Q16832, N456S). The assay is described as follows: Inhibition of GST/His-tagged human recombinant DDR2 N456S mutant (422 to 855 residues) expressed in baculovirus expression system. The method, boiled down:
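Kinase profiling panel (SelectScreen). The kinase was tested against decreasing concentrations of the compound, starting at a highest concentration of 1 μM, and IC50 was derived from the dose-response.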

Assay [13] addresses T4, Serine/threonine-protein kinase haspin (Homo sapiens, UniProt Q8TF76).
T4 sequence (Q8TF76 whole entry): T3 sequence (whole entry)
The assay is described as follows: Inhibition of GST-tagged human recombinant haspin (471 to 798 residues) expressed in insect cells. In a few lines: as §3

Assay [14] relates to MCF7. The assay is described as follows: Inhibition of mitochondrial complex I in human MCF7 cells expressing LC3 by Seahorse XF plasma membrane permeabilizer analysis. The format is cell membranes. The method, boiled down: (§4)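 MCF7/LC3 cells were permeabilized with plasma membrane permeabilizer, then given DMSO, compound (1 μM) or a complex-specific control inhibitor together with that complex's substrates. Oligomycin and antimycin A injections followed. Oxygen consumption rate was read on a Seahorse XF analyzer. Data are mean ± SD, n = 3.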

Assay [15] deals with MCF7. The assay is described as follows: Inhibition of mitochondrial complex II in human MCF7 cells expressing LC3 by Seahorse XF plasma membrane permeabilizer analysis. The class given is cell membranes. In a few lines: as §4
Assay [16] relates to MCF7. The assay is described as follows: Inhibition of mitochondrial complex IV in human MCF7 cells expressing LC3 by Seahorse XF plasma membrane permeabilizer analysis. The class given is cell membranes. In a few lines:
as §4

The species named for a further assay is Bos taurus. Nature of the assay: Inhibition of NADH-Coenyme Q reductase in bovine heart mitochondria. The note with it: dose 0.3-10 µM. In a few lines:
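Isolated bovine heart mitochondria were assayed for NADH-coenzyme Q reductase activity across a dose range of compound. Rotenone served as the control inhibitor. Data are mean ± SD, n = 2.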

Assay [17] can be described thus: Inhibition of starvation-induced autophagy in human MCF7 cells expressing eGFP-tagged LC3 incubated for 3 hrs in presence of chloroquine by automated fluorescence microscopy.

T1 sequence (Q9H792 whole entry): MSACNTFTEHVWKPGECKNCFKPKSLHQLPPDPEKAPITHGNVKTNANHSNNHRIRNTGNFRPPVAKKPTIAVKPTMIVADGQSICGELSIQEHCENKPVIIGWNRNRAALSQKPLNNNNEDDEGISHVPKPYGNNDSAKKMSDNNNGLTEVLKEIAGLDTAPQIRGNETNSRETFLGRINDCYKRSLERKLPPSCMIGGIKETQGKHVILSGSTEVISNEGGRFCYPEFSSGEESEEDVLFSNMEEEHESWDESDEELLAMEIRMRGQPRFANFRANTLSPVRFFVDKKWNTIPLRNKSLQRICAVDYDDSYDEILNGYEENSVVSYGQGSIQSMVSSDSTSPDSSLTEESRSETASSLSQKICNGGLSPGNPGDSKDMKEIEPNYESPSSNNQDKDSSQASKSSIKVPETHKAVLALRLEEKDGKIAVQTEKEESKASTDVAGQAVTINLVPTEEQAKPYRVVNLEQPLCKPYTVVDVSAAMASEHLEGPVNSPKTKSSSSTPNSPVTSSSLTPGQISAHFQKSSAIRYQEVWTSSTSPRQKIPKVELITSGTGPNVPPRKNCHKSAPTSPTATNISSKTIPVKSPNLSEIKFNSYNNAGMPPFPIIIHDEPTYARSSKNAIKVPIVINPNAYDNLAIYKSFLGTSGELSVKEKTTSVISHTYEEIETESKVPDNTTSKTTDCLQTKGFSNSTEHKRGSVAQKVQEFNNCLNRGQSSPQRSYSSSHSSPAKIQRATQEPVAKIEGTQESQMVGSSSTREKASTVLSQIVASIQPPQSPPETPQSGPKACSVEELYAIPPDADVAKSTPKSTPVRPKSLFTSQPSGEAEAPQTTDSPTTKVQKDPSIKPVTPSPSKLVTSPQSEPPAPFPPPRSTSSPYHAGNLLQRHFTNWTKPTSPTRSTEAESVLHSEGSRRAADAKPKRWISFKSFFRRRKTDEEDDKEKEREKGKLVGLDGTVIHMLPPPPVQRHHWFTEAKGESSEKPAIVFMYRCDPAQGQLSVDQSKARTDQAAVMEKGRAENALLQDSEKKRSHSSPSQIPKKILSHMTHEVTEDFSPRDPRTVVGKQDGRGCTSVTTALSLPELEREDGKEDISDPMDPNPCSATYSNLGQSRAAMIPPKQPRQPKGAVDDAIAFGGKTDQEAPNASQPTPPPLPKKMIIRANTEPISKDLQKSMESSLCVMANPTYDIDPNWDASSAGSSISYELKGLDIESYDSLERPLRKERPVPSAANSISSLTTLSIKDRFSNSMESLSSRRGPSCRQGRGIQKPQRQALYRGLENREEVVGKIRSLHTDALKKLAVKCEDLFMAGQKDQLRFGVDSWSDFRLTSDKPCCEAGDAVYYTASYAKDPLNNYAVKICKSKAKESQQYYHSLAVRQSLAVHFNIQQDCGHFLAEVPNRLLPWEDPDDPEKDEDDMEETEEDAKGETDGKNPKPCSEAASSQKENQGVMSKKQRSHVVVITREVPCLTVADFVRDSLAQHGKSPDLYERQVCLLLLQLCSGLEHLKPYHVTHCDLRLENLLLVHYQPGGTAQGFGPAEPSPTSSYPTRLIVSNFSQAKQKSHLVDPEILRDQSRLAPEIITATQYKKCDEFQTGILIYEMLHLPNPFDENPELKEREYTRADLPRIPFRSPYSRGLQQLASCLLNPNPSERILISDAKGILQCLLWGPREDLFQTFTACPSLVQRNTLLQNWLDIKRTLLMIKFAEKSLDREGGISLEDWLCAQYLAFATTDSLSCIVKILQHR
Chain of Cyclin-dependent kinase 19 (Homo sapiens) (Q9BWU1 whole entry, the tested form may be a part): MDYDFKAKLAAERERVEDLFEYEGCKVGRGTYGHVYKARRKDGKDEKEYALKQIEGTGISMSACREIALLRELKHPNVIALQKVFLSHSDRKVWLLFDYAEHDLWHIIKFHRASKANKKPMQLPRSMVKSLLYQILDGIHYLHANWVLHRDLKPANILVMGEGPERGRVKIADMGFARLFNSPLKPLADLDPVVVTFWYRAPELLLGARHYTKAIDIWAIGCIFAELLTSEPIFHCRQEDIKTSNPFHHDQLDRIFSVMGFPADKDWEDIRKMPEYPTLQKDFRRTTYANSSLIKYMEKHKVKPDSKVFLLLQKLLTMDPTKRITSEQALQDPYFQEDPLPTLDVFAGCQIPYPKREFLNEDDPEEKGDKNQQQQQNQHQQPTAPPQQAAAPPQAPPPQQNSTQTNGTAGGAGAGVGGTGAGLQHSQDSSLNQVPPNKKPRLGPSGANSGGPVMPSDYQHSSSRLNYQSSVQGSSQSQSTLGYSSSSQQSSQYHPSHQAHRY

`O=C(c1ccc2c(c1)OCCO2)C1CCN(c2ncnc3sccc23)CC1`: the inhibition entry in the assay with MCF7 [1], with HeLa, in the assay with HEK-293T and in the assay with MCF7 [14] was “Active” throughout. In addition, the IC50 in assay [2] was 0.18 µM; in assay [11], 0.62 µM; in assay [12] it was above 1 µM; in [13], above 1 µM; in [17] it was 0.02 µM. Moreover, the inhibition in assay [3] turned out to be 83%; in assay [4], 70%; in assay [5], 58%; in assay [6], 51%; in assay [7], 68%; in [8], 47%. The inhibition in assay [9] was 38%; in [10], 33%; in the assay listed under Bos taurus it was “Dose-Dependent Effect”. Further, the inhibition entry with MCF7 [15] and in the assay on MCF7 [16] was “inactive” in each case.
